Assay results reported in the M2OR odorant receptor database.

Tests used:
Conditions in all cases: stereoisomer not certain
UniProt A2ATE5 = biological target: T1, UniProt A2ATE5
T1 sequence (whole entry): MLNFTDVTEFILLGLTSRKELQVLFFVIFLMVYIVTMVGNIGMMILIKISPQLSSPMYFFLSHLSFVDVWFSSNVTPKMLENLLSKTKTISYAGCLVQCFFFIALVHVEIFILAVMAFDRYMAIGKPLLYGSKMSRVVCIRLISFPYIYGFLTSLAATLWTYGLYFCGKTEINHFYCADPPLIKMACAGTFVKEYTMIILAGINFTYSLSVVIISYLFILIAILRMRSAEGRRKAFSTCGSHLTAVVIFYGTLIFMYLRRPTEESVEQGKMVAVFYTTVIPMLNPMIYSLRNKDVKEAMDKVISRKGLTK
Method in brief: (§1)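 Whether a receptor–molecule pair is responsive (active) rests on the original authors' judgment that its measured signal was statistically different from baseline. Pairs without that judgment are non-responsive (inactive). Sources used varied assay methods, commonly transient luciferase assays in mammalian cell lines.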

UniProt A2AVB0 = biological target: T2, UniProt A2AVB0
T2 sequence (whole entry): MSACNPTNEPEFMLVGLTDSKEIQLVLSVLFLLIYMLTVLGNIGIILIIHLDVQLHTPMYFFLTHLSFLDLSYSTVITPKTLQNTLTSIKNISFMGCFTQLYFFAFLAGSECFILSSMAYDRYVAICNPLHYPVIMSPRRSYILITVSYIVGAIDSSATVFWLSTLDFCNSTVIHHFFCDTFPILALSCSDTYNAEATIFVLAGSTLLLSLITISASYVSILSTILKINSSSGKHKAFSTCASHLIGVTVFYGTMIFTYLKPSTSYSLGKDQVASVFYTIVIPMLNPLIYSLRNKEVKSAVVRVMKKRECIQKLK
Method in brief: as §1

UniProt A2AVB5 = biological target: T3, UniProt A2AVB5
T3 sequence (whole entry): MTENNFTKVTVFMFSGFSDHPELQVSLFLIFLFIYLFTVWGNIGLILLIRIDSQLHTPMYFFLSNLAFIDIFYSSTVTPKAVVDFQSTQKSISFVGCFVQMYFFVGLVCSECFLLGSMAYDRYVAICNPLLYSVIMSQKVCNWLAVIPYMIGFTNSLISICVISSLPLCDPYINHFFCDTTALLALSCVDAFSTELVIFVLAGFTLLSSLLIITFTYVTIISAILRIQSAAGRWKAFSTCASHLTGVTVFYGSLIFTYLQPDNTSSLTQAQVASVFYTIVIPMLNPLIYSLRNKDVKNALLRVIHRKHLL
Method in brief: as §1

UniProt B2RVX8 = biological target: T4, UniProt B2RVX8
T4 sequence (whole entry): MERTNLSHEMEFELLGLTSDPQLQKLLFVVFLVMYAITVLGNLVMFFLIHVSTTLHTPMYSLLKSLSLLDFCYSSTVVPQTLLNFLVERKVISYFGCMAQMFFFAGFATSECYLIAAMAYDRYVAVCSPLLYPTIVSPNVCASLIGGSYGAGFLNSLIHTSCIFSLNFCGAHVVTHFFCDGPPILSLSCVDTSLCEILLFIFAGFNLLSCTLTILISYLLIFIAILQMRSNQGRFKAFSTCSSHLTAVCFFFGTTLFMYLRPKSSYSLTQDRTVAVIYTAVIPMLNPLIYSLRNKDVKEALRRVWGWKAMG
Method in brief: as §1

UniProt E9PVX1 = biological target: T5, UniProt E9PVX1
T5 sequence (whole entry): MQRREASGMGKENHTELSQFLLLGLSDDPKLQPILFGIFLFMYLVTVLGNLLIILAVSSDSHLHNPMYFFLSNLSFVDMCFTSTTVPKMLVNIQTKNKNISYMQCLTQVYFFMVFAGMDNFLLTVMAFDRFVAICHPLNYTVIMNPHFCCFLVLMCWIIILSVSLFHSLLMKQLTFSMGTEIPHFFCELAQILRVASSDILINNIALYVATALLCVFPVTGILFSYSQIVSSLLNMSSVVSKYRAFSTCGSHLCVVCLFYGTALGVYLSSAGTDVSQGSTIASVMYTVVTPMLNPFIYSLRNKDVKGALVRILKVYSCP
Method in brief: as §1

UniProt E9PZ66 = biological target: T6, UniProt E9PZ66
T6 sequence (whole entry): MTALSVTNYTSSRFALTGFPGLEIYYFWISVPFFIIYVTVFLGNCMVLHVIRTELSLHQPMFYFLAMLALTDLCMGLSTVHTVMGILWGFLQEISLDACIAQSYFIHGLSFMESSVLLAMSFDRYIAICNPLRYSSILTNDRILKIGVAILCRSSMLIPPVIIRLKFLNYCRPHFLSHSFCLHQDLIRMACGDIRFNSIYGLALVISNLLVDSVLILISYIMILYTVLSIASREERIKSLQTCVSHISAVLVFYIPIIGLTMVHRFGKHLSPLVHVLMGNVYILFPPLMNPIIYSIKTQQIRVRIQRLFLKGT
Method in brief: as §1

UniProt E9Q4X7 = biological target: T7, UniProt E9Q4X7
T7 sequence (whole entry): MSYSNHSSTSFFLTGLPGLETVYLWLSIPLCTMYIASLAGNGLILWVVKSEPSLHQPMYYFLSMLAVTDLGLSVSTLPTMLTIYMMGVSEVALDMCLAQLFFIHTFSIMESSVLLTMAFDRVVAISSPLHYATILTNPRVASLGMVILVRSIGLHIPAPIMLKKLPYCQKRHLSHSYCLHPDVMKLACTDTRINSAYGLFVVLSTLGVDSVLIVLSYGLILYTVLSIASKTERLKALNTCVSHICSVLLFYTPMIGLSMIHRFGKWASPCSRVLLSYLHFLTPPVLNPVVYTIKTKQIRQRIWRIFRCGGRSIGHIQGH
Method in brief: as §1

UniProt E9Q546 = biological target: T8, UniProt E9Q546
T8 sequence (whole entry): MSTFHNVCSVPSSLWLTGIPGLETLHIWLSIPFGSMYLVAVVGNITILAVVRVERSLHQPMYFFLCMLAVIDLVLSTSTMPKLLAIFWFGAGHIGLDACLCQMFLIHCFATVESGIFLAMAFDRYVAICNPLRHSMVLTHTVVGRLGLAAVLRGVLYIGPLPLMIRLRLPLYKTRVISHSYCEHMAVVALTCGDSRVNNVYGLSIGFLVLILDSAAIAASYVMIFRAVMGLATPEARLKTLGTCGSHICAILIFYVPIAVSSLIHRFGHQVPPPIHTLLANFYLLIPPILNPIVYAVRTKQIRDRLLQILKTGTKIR
Method in brief: as §1

UniProt E9Q6Z7 = biological target: T9, UniProt E9Q6Z7
T9 sequence (whole entry): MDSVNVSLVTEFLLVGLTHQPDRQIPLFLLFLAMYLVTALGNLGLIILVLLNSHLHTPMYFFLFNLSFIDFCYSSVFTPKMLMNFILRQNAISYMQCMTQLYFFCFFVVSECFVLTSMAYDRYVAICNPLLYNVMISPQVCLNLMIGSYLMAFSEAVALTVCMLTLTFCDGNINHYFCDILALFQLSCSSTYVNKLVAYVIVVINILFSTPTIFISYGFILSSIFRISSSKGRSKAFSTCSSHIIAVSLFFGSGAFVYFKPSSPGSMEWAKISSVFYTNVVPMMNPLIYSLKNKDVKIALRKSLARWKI
Method in brief: as §1

UniProt K7N609 = biological target: T10, UniProt K7N609
T10 sequence (whole entry): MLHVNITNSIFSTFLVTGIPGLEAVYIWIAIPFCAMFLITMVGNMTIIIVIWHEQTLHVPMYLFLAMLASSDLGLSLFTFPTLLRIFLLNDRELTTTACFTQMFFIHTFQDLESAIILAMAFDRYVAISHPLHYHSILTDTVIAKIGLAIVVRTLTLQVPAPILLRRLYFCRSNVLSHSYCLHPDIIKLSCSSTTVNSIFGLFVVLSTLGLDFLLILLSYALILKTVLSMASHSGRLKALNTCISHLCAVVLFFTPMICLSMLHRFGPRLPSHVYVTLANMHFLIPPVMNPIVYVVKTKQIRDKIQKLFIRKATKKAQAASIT
Method in brief: as §1

UniProt E9PX47 = biological target: T11, UniProt E9PX47
T11 sequence (whole entry): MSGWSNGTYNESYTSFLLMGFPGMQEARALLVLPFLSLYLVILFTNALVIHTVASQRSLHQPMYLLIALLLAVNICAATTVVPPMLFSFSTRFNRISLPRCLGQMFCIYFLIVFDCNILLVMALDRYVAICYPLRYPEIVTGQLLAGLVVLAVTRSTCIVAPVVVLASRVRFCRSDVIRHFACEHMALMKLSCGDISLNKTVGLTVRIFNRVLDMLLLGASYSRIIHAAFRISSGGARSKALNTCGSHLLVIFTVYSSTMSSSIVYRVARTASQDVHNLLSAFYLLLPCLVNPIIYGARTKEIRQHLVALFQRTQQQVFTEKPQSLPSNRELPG
Method in brief: as §1

UniProt E9PXN3 = biological target: T12, UniProt E9PXN3
T12 sequence (whole entry): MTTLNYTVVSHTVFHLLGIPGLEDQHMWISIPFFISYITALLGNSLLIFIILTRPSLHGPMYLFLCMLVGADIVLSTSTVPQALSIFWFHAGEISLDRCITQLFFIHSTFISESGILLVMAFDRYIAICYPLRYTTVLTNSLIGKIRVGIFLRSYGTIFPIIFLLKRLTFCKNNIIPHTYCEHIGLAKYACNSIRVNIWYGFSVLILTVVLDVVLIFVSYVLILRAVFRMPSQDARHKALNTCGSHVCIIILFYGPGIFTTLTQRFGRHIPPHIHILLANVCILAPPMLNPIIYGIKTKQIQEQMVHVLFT
Method in brief: as §1

Measured: odorant receptor agonist call;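 further: active if original authors judged signal statistically different from baseline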

CCCCCC1=C(C)CCC1=O
inactive: UniProt A2ATE5 | UniProt A2AVB0 | UniProt A2AVB5 | UniProt E9PVX1 | UniProt E9PZ66 | UniProt E9Q4X7 | UniProt E9Q546 | UniProt E9Q6Z7 | UniProt K7N609
active: UniProt B2RVX8

CCCCCCO
inactive: UniProt A2ATE5 | UniProt A2AVB0 | UniProt A2AVB5 | UniProt B2RVX8 | UniProt E9PVX1 | UniProt E9PX47 | UniProt E9PXN3 | UniProt E9PZ66 | UniProt E9Q4X7 | UniProt E9Q546 | UniProt E9Q6Z7 | UniProt K7N609

CCCCCCCCO
inactive: UniProt A2ATE5 | UniProt A2AVB0 | UniProt A2AVB5 | UniProt B2RVX8 | UniProt E9PVX1 | UniProt E9PX47 | UniProt E9PXN3 | UniProt E9PZ66 | UniProt E9Q4X7 | UniProt E9Q546 | UniProt E9Q6Z7 | UniProt K7N609

CCCCC(=O)O
active: UniProt E9PZ66
inactive: UniProt A2ATE5 | UniProt A2AVB0 | UniProt A2AVB5 | UniProt B2RVX8 | UniProt E9PVX1 | UniProt E9PX47 | UniProt E9PXN3 | UniProt E9Q4X7 | UniProt E9Q546 | UniProt E9Q6Z7 | UniProt K7N609

O=C1Cc2ccccc2O1
inactive: UniProt A2ATE5 | UniProt A2AVB0 | UniProt A2AVB5 | UniProt B2RVX8 | UniProt E9PVX1 | UniProt E9PZ66 | UniProt E9Q4X7 | UniProt E9Q546 | UniProt E9Q6Z7 | UniProt K7N609

CCCCCCCCS
inactive: UniProt A2ATE5 | UniProt A2AVB0 | UniProt A2AVB5 | UniProt B2RVX8 | UniProt E9PVX1 | UniProt E9PZ66 | UniProt E9Q4X7 | UniProt E9Q546 | UniProt E9Q6Z7 | UniProt K7N609

CCCCCCCO
inactive: UniProt A2ATE5 | UniProt A2AVB0 | UniProt A2AVB5 | UniProt B2RVX8 | UniProt E9PVX1 | UniProt E9PX47 | UniProt E9PXN3 | UniProt E9PZ66 | UniProt E9Q4X7 | UniProt E9Q546 | UniProt E9Q6Z7 | UniProt K7N609

CCCCCCCC(C)=O
inactive: UniProt A2ATE5 | UniProt A2AVB0 | UniProt A2AVB5 | UniProt B2RVX8 | UniProt E9PVX1 | UniProt E9PZ66 | UniProt E9Q4X7 | UniProt E9Q546 | UniProt E9Q6Z7 | UniProt K7N609

O=C(c1ccccc1)c1ccccc1
inactive: UniProt A2ATE5 | UniProt A2AVB0 | UniProt A2AVB5 | UniProt B2RVX8 | UniProt E9PVX1 | UniProt E9PZ66 | UniProt E9Q4X7 | UniProt E9Q546 | UniProt E9Q6Z7 | UniProt K7N609

CCC(=O)C(=O)CC
inactive: UniProt A2ATE5 | UniProt A2AVB0 | UniProt A2AVB5 | UniProt B2RVX8 | UniProt E9PVX1 | UniProt E9PZ66 | UniProt E9Q4X7 | UniProt E9Q546 | UniProt E9Q6Z7 | UniProt K7N609

CCCCCCOC(C)=O
inactive: UniProt A2ATE5 | UniProt A2AVB0 | UniProt A2AVB5 | UniProt B2RVX8 | UniProt E9PVX1 | UniProt E9PZ66 | UniProt E9Q4X7 | UniProt E9Q546 | UniProt E9Q6Z7 | UniProt K7N609
